Legend:
Cavia porcellus [1] = species: Cavia porcellus; assay: Antagonist activity of compound in GPI/LMMP tested with PL-017; format: functional
How it was run: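 Guinea pig ileum longitudinal muscle/myenteric plexus preparation. Antagonism is measured against the μ agonist PL-017 and expressed as Ke (nM). Agonist activity is recorded separately as percent inhibition of contraction height at a single stated concentration.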

Cavia porcellus [2] = species: Cavia porcellus; assay: Percentage inhibition of contraction height in guinea pig ileum longitudinal muscle myenteric plexus (GPI/LMMP) 1 uM; format: functional
How it was run: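 Agonist effect read in isolated guinea pig ileum longitudinal muscle/myenteric plexus preparation as percent inhibition of contraction height, at one test concentration.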

[3] = molecular target: T1, Kappa-type opioid receptor (Cavia porcellus, UniProt P41144); assay: Displacement of [3H]U-69593 at opioid receptor kappa 1
[4] = molecular target: T1, Kappa-type opioid receptor; assay: Antagonist activity of compound on U50,488H stimulated [35S]GTP-gamma-S binding to opioid receptor kappa 1; format: functional
[5] = molecular target: T2, Delta-type opioid receptor (Mus musculus, UniProt P32300); assay: Displacement of [3H]DADLE at delta-opioid receptor
[6] = molecular target: T2, Delta-type opioid receptor; assay: Antagonist activity of compound on agonist stimulated [35S]GTP-gamma-S binding on delta-opioid receptor; format: functional
Mus musculus [7] = species: Mus musculus; assay: Antagonist activity of compound in mouse vas deferens tested with DPDPE; format: functional
How it was run: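 Isolated mouse vas deferens. Antagonism is measured against the δ agonist DPDPE and expressed as Ke (nM). Agonist activity is recorded separately as percent inhibition of contraction height at a single stated concentration.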

Mus musculus [8] = species: Mus musculus; assay: Percentage inhibition of contraction height in mouse vas deferens (MVD) at 1 uM; format: functional
Mu-type opioid receptor [9] = molecular target: T3, Mu-type opioid receptor (Rattus norvegicus, UniProt P33535); assay: Displacement of [3H]DAMGO at mu-opioid receptor
Mus musculus [10] = species: Mus musculus; assay: Percentage inhibition of contraction height in mouse vas deferens (MVD) at 100 nM; format: functional
How it was run: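 Agonist effect read in isolated mouse vas deferens preparation as percent inhibition of contraction height, at one test concentration.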

Mu-type opioid receptor [11] = molecular target: T3, Mu-type opioid receptor; assay: Antagonist activity of compound on DAMGO stimulated [35S]GTP-gamma-S binding to mu-opioid receptor; format: functional
[12] = molecular target: T2, Delta-type opioid receptor; assay: Antagonist activity of compound on SNC 80 stimulated [35S]GTP-gamma-S binding to delta-opioid receptor; format: functional
Mu-type opioid receptor [13] = molecular target: T3, Mu-type opioid receptor; assay: Antagonist activity of compound on agonist stimulated [35S]GTP-gamma-S binding on mu-opioid receptor; format: functional

T1 sequence (P41144 whole entry): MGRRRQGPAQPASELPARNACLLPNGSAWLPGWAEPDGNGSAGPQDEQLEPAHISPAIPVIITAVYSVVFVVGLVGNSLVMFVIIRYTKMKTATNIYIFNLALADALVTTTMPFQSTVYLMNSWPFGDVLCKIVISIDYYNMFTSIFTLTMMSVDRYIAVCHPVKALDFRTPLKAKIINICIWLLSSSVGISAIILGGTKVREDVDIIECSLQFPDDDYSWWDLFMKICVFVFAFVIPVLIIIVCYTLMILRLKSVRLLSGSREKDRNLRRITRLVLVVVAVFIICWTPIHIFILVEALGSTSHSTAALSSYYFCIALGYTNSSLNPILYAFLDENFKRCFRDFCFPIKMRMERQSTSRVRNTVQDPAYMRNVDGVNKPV
T3 sequence (P33535 whole entry): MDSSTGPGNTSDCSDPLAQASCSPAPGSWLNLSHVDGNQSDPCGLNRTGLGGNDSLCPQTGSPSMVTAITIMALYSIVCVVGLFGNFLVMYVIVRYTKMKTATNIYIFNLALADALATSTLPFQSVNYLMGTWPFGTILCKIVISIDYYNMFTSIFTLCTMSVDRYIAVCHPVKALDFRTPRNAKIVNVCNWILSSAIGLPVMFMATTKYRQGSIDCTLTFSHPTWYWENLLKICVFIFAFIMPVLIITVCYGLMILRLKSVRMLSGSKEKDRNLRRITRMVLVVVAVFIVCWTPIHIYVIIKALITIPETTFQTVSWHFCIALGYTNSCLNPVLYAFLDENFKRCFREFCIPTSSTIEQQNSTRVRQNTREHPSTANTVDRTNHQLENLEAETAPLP
T2 sequence (P32300 whole entry): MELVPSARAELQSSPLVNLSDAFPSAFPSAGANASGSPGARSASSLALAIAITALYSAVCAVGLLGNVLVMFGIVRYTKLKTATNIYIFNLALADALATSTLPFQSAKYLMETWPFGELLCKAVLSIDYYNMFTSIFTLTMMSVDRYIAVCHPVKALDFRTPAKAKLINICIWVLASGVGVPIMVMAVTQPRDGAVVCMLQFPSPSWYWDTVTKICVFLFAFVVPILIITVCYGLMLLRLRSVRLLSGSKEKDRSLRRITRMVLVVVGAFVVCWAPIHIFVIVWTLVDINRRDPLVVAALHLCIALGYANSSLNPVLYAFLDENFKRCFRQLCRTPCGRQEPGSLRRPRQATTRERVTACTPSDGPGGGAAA

Structure (SMILES) | Ki [3] | Ki [5] | Ki (Mu-type opioid receptor [9]) | other results
Cl.Oc1ccc2c3c1O[C@H]1c4[nH]c5ccccc5c4C[C@@]4(O)[C@@H](C2)N(CC2CC2)CC[C@]314 [NALTRINDOLE HYDROCHLORIDE] | 30 nM | 0.22 nM | – | Ke (Cavia porcellus [1]): 43 nM; Inhibition (Cavia porcellus [2]): 18%; Ki [4]: 4.7 nM; Ki [6]: 0.03 nM; Ke (Mus musculus [7]): 0.49 nM; inhibition at 1 µM (Mus musculus [8]): 16%
CC(C)CN1CC[C@]23c4c5ccc(O)c4O[C@H]2c2[nH]c4ccccc4c2C[C@@]3(O)[C@H]1C5 | 650 nM | 3.8 nM | 2600 nM | –
CCCCCCN1CC[C@]23c4c5ccc(O)c4O[C@H]2c2[nH]c4ccccc4c2C[C@@]3(O)[C@H]1C5 | 3100 nM | 26 nM | 4600 nM | –
CC(C)CCN1CC[C@]23c4c5ccc(O)c4O[C@H]2c2[nH]c4ccccc4c2C[C@@]3(O)[C@H]1C5 | 670 nM | 4.8 nM | 1300 nM | –
CCN1CC[C@]23c4c5ccc(O)c4O[C@H]2c2[nH]c4ccccc4c2C[C@@]3(O)[C@H]1C5 | 3000 nM | 5 nM | 2500 nM | Ke (Cavia porcellus [1]): 96 nM; Inhibition (Cavia porcellus [2]): 1.2%; inhibition at 0.1 µM (Mus musculus [10]): 9%; Ki [4]: > 1000 nM; Ki (Mu-type opioid receptor [11]): 290 nM; Ki [12]: 3.2 nM; Ke (Mus musculus [7]): 9.6 nM
C/C=C/CN1CC[C@]23c4c5ccc(O)c4O[C@H]2c2[nH]c4ccccc4c2C[C@@]3(O)[C@H]1C5 | 960 nM | 7.4 nM | 1200 nM | Ke (Cavia porcellus [1]): 5500 nM; Inhibition (Cavia porcellus [2]): 22%; inhibition at 0.1 µM (Mus musculus [10]): 12%; Ki [4]: 118 nM; Ki (Mu-type opioid receptor [13]): 30 nM; Ki [6]: 0.68 nM; Ke (Mus musculus [7]): 26 nM
CCCCN1CC[C@]23c4c5ccc(O)c4O[C@H]2c2[nH]c4ccccc4c2C[C@@]3(O)[C@H]1C5 | 900 nM | 8.4 nM | 1300 nM | –
CCCN1CC[C@]23c4c5ccc(O)c4O[C@H]2c2[nH]c4ccccc4c2C[C@@]3(O)[C@H]1C5 | 380 nM | 2 nM | – | –
CC(C)=CCN1CC[C@]23c4c5ccc(O)c4O[C@H]2c2[nH]c4ccccc4c2C[C@@]3(O)[C@H]1C5 | 3200 nM | 25 nM | 2800 nM | –
CN1CC[C@]23c4c5ccc(O)c4O[C@H]2c2[nH]c4ccccc4c2C[C@@]3(O)[C@H]1C5 [OXYMORPHINDOLE] | – | – | 66 nM | –
CC(C)N1CC[C@]23c4c5ccc(O)c4O[C@H]2c2[nH]c4ccccc4c2C[C@@]3(O)[C@H]1C5 | 6200 nM | 33 nM | > 6600 nM | –
CCCCCCCN1CC[C@]23c4c5ccc(O)c4O[C@H]2c2[nH]c4ccccc4c2C[C@@]3(O)[C@H]1C5 | > 7000 nM | 79 nM | 4600 nM | –
CCCCCN1CC[C@]23c4c5ccc(O)c4O[C@H]2c2[nH]c4ccccc4c2C[C@@]3(O)[C@H]1C5 | 2000 nM | 16 nM | 2800 nM | –

— ChEMBL document CHEMBL1134413, “Effect of N-alkyl and N-alkenyl substituents in noroxymorphindole, 17-substituted-6,7-dehydro-4,5alpha-epoxy-3,14-dihydroxy-6,7:2',3'-indolomorphinans, on opioid receptor affinity, selectivity, and efficacy” (J Med Chem, 2001)
